Bioassay records as filed in PubChem BioAssay.
OXTR potentiator – human OXTR potentiators, primary screen, fluorescence, CHO-OTR cells, Fluo-8 calcium. Fluo-8 calcium fluorescence, potentiator mode; 0% = oxytocin EC15, 100% = EC100. activation, % at 3 µM. 320,000 compounds, 0.061% hits;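 active means activation above that plate's cutoff, the mean activation of tested compounds plus 3 SD, cut at about 6.6% in these data, passing the limit was not always enough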
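Dosing: Single dose, 3.0 µM nominal final compound concentration | Material: Human OTR in CHO cells | Technique: Kinetic Fluo-8 calcium fluorescence | Benchmarks: EC15 oxytocin alone as 0%, 75 nM oxytocin as 100% | Probe or stimulus: Oxytocin at about EC15, sub-maximal agonist stimulus | Incubation: Compound 6 min at room temperature before oxytocin, 100 s read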
V1aR counter – agonists of human V1a receptor, primary screen, counter-screen for OXTR agonist project, fluorescence, CHO-V1R cells. Vasopressin V1a receptor (Homo sapiens), P37288. Fluo-8 calcium fluorescence, agonist mode; 0% DMSO, 100% 3 nM vasopressin. activation, % at 3 µM. 320,000 compounds, 0.25% hits. AID 2797, 2010;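 active means activation above the mean activation of all tested compounds plus 3 SD, per screening run, cut at about 20% in these data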;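 further: signal is peak over basal fluorescence ratio across a 100 second FLIPR read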
CHO parental Ca – ATP-evoked calcium signal inhibitors, parental CHO, primary screen, counter-screen for OX1R antagonist project, cell-based, fluorescence, Fluo-8 calcium dye | parental CHO-K1, ATP-induced calcium, Fluo-8 fluorescence | inhibition, % at 5.6 µM | 330,000 compounds, 0.63% hits;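 active means inhibition above that plate's mean sample inhibition plus 3 SD, cut at about 26% in these data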
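material = parental CHO cells | also added = ATP as calcium-mobilizing challenge | dosing = single point at 5.6 µM | detection = intracellular calcium via Fluo-8 no-wash fluorescent dye | read-out = % inhibition | benchmarks = low control ATP plus DMSO, high control DMSO only | repeats = one well per compound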
OX1R antag-1 – antagonists of human orexin 1 receptor (OX1R); Orexin/Hypocretin receptor type 1 (Homo sapiens), O43613; AID 485270, 2010; 330,000 compounds, 1.8% hits; OX1R-expressing cells, FRET antagonist read-out; inhibition, % at 6.6 µM; in the data active means inhibition mostly above about 38%, no sharp cut-off; inactive means mostly below about 40%
Target sequence (O43613 whole entry, looked up): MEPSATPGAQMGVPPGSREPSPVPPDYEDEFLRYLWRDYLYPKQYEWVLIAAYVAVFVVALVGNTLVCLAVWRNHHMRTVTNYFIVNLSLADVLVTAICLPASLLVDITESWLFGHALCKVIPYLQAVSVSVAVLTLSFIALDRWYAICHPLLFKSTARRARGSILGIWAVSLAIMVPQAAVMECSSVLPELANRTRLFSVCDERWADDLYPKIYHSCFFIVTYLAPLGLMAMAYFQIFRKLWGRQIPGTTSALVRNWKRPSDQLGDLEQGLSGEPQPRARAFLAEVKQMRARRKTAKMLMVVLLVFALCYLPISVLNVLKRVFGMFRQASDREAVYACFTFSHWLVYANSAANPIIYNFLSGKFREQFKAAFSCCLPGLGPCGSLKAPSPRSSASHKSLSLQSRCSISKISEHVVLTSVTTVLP
OXTR agonist – human OXTR agonists, primary screen, fluorescence, CHO-OTR cells, Fluo-8 calcium; 320,000 compounds, 0.32% hits; Fluo-8 calcium fluorescence; normalized: DMSO 0%, oxytocin 100%; Oxytocin receptor (Homo sapiens), P30559; activation, % at 3 µM; AID 2435, 2010;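 active means activation above the mean of all tested compounds plus 3 SD, cutoff set per screening run, cut at about 20% in these data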;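 further: peak over basal fluorescence ratio from a 100 s FLIPR kinetic read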
OX1R antag-2 – OX1R (HCRTR1) antagonists, primary screen, fluorescence, CHO/OX1R cells, Fluo-8 calcium, orexin A. Fluo-8 calcium fluorescence. inhibition, % at 5 µM. AID 434989, 2010. 330,000 compounds, 0.43% hits;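 active means inhibition above its plate's threshold, mean inhibition of all tested compounds on the plate plus 3 SD, cut at about 37% in these data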
Of the large screens only hits and unclear results are named; the others gave an inactive call. Compounds with a hit are over-represented: about 2.7% of the library has one in this group of screens.

O=C1c2cccc3c([N+](=O)[O-])ccc(c23)C(=O)N1c1nccs1	OX1R antag-1 61.9
C#CCOCCOCCOCCNc1nc(N2CCN(C(=O)CCCCCCCCCCNC(=O)[C@H]([C@@H](C)CC)n3cc(CCCCCN)nn3)CC2)nc(N2CCN(C(=O)CCCCCCCCCCNC(=O)[C@@H]([C@H](C)CC)n3cc(CCCCCN)nn3)CC2)n1	V1aR counter 27, CHO parental Ca 79
COc1ccc2[nH]c3c(c2c1)CCN1C(=O)C(CC(=O)NC/C=C(\C)CCC=C(C)C)C[C@H](C(=O)N(C(C)C)C(C)C)[C@@]31C (stereo partly specified)	none (no result: OXTR potentiator, V1aR counter, OXTR agonist)
CN(Cc1ccccc1)C(=O)Cn1c(=O)oc2cc(S(=O)(=O)N3CCCC3)ccc21	none
O=C(CN(C(=O)CCC(=O)Nc1nccs1)c1cccc(F)c1)NCc1ccccc1	none
CSc1nc2c(c(-c3ccc(O)cc3)c1C#N)CCC2	CHO parental Ca 48
Brc1csc(/C=N/Nc2nc3ccccc3s2)c1	none
COc1ccc(Br)cc1C(=O)Nc1cccc(NC(=O)c2ccco2)c1	OX1R antag-1 44
COc1ccc(Br)cc1/C=N/NC(=O)c1cc(Br)ccc1O	none
CCOC(=O)c1oc2cccc(OC(C)=O)c2c1C	none
CCCCCCc1cc2cc(C(N)=O)c(=N)oc2cc1O	OX1R antag-1 55
Cc1cccc(-c2noc(CN(C(=O)CCc3ccccc3)C(C)C)n2)c1	CHO parental Ca 42
NC(CCCCc1ccccc1)c1cccc2ccccc12 (stereo unspecified)	OXTR agonist 21
CC(C)C(NS(=O)(=O)c1cccc2nsnc12)C(=O)NC1CCCCC1 (stereo unspecified)	OX1R antag-1 75.1
O=C(Nc1nnc(CCc2ccccc2)s1)c1ccccc1F	none
CCOc1cc(/C=C2/SC(=S)N(C)C2=O)ccc1Oc1ccc([N+](=O)[O-])cc1[N+](=O)[O-]	none
O=C(NNC(=S)NC(=O)c1ccc(Br)cc1)c1cccc([N+](=O)[O-])c1	V1aR counter 63.7, OXTR agonist 31.4
COc1cc2c(cc1OC)-c1cc3ccc(OC)c(OC)c3c[n+]1CC2	OX1R antag-1 61.7
O=C(NCC1CCCN1S(=O)(=O)c1cccs1)c1ccc(F)c(F)c1 (stereo unspecified)	none
O=C(NCc1ccccn1)c1ccc(OC2CCN(Cc3cccs3)CC2)cc1	none
COc1ccc(CC(=O)OCC(=O)Nc2cc(Cl)ccc2C)cc1	none
Cc1cccc2cc(C#N)c(NCc3ccccc3)nc12	none
O=C(NCc1ccccn1)C1CCCN(S(=O)(=O)c2cccc3nsnc23)C1 (stereo unspecified)	OX1R antag-1 121.2
Cn1c(=O)c2c(ncn2CC(=O)OCCCC(=O)c2ccc(Br)cc2)n(C)c1=O	CHO parental Ca 34.7
Cc1sc2nc(CSCC(=O)NC3(C#N)CCCCC3)[nH]c(=O)c2c1C	none
N#C/C(=C/c1ccc(-c2ccccc2[N+](=O)[O-])o1)C(N)=O	none
Cc1cc(/C=C2/C(=N)N3C(=NC2=O)SN=C3S(C)(=O)=O)c(C)n1-c1ccccc1F	OX1R antag-1 46.7
N#C/C(=C\c1ccc(N2CCCCC2)o1)C(N)=O	OX1R antag-1 42
CC(C)c1ccc(NC2CCCN(C(=O)c3n[nH]c4c3CCC4)C2)cc1 (stereo unspecified)	none
CCN(CC)C(=O)CSc1nc(N)c(C#N)c(-c2cccs2)c1C#N	none
CC1=NN(c2ccccc2)C(=O)C1N=Nc1ccc(S(N)(=O)=O)cc1 (stereo unspecified)	none
O=C1NC(=Nc2ccccc2)c2ccc([N+](=O)[O-])cc21	OX1R antag-1 74.3
CCSc1nc(C)nc2sc(C)c(C)c12	none
O=C(NC1CC1)c1ccc(CSCc2ccccc2Cl)o1	none
CCOc1ccc(NS(=O)(=O)c2ccc(C(=O)NCC(c3ccco3)N(C)C)cc2)cc1 (stereo unspecified)	V1aR counter 22.6, OXTR agonist 26.1
C/C(=N\NC(=O)c1ccccc1F)c1cccc(NC(=O)c2ccc(C)cc2)c1	none
NC(=O)C1CCN(CCS(=O)(=O)c2ccc(Cl)cc2)CC1	none
Cc1ccccc1Sc1ncccc1[N+](=O)[O-]	none
COc1cc(OC)cc(-c2nnc(SCc3c(F)cccc3Cl)o2)c1	CHO parental Ca 37.6
CC(C)Cn1c(N)c(C(=O)COC(=O)/C=C/c2ccccc2)c(=O)n(C)c1=O	CHO parental Ca 78
CCCCCC(=O)NNC(=S)NC(=O)c1ccc([N+](=O)[O-])cc1	OX1R antag-1 69.7
COc1cc(OC)c(/C=N/NC(=O)Cn2nc([N+](=O)[O-])cc2C)c(OC)c1	none
CC1CN(C(=O)COC(=O)CSc2ccc(C(N)=O)cc2[N+](=O)[O-])CC(C)O1 (stereo unspecified)	OX1R antag-1 73
Cc1ccnc(Nc2nc(-c3ccccc3)cs2)c1	none
COc1cccc(CNC(=O)CSc2nc3ccc(C)cc3[nH]2)c1	OX1R antag-1 42
Cc1cccn2c(=O)c3cc(C(=O)NC4CCCC4)sc3nc12	OX1R antag-1 55
Cc1cc(C)c(S(=O)(=O)NCc2nc3nc(C)cc(C)n3n2)c(C)c1	none
CC(CCc1ccccc1)NCc1cccc2ccccc12 (stereo unspecified)	none
O=C(Nc1ccc(F)cc1)Nc1ccc2c(c1)CCC2	CHO parental Ca 39.0
Cc1cc(C(=O)Nc2ccc3c(c2)CCC3)ccc1[N+](=O)[O-]	OX1R antag-1 45.3
CCOC(=O)C1=NN(C(=O)c2ccc(C)cc2)C(O)(c2ccc(Cl)cc2)C1 (stereo unspecified)	V1aR counter 32.2, OXTR agonist 36.6
Cc1ccc(-c2nnc(NC3CCCC3)s2)cc1	none
CC1CCC(NC(=O)C(NS(=O)(=O)c2cccc3nsnc23)C(C)C)CC1 (stereo unspecified)	none
Oc1ccc(-c2nccc(-c3ccccn3)n2)cc1	none
Cn1c(Cl)nc2ccccc21	none
c1ccc(CSc2nnc3ccc(-c4ccncc4)nn23)cc1	none
